Laboratory results published in ChEMBL document CHEMBL4017487, “Design and Synthesis of γ- and δ-Lactam M1 Positive Allosteric Modulators (PAMs): Convulsion and Cholinergic Toxicity of an M1-Selective PAM with Weak Agonist Activity” (J Med Chem, 2017).
Changes are numbered by the printed parent chain. Active and inactive are the calls of the source. The rule behind the calls is not given here.

Legend:
[1] = Intrinsic clearance in human liver microsomes; assay type: ADME, microsome; conditions: read-out: CLH
[2] = biological target: T1, Muscarinic acetylcholine receptor M4 (Homo sapiens, UniProt P08173); assay: Positive allosteric modulation of human muscarinic acetylcholine receptor M4 expressed in CHO cells assessed as increase in acetylcholine-induced cAMP accumulation up to 10 uM after 2 hrs by cAMP-Glo assay; assay type: cell-based
T1 sequence (P08173 whole entry): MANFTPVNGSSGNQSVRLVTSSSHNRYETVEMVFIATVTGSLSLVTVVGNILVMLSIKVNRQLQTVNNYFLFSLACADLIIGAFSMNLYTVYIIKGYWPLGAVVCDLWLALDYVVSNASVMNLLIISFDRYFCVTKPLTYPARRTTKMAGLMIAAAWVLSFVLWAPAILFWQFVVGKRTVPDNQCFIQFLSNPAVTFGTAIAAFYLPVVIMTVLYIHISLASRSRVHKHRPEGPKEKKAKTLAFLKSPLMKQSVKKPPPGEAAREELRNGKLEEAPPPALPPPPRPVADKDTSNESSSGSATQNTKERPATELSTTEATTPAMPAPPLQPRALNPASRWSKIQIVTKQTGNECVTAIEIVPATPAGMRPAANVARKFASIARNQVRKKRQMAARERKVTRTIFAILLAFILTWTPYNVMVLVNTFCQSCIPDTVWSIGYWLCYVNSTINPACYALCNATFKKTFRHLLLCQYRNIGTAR
Summary of the method: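 Recombinant functional human M2–M5 assays, each run in agonist and PAM modes at concentrations up to 10 μM.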

[3] = biological target: T2, Muscarinic acetylcholine receptor M1 (Homo sapiens, UniProt P11229); assay: Agonist activity at human muscarinic acetylcholine receptor M1 expressed in CHO cells assessed as increase in calcium mobilization incubated for 10 mins by Fluo-8-AM dye based FLIPR assay; assay type: cell-based
T2 sequence (P11229 whole entry): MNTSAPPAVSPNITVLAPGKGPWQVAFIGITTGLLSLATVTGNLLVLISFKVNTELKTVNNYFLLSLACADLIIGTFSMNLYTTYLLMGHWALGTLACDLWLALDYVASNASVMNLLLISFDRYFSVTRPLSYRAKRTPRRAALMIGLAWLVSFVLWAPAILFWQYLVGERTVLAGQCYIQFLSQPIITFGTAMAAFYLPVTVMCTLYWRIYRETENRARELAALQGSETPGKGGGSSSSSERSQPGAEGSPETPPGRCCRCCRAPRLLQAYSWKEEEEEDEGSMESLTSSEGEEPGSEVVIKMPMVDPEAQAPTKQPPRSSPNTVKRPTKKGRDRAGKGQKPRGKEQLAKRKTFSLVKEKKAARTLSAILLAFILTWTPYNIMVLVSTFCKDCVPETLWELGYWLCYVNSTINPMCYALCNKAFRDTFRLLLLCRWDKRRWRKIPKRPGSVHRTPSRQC
Summary of the method: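 M1 FLIPR calcium mobilization run in agonist mode (compound added without the EC20 ACh used in PAM mode). Top concentration 10 μM. EC50 values are geometric means of at least three experiments.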

[4] = Selectivity ratio of EC50 for human muscarinic acetylcholine receptor M4 expressed in CHO cells to EC50 for human muscarinic acetylcholine receptor M1 expressed in CHO cells; assay type: ADME, cell-based
[5] = biological target: T3, Muscarinic acetylcholine receptor M1 (Rattus norvegicus, UniProt P08482); assay: Positive allosteric modulation of muscarinic acetylcholine receptor M1 in Sprague-Dawley rat brain hippocampal slices assessed as increase in carbachol-induced firing rate at CA1 pyramidal neurons at 3 uM after 10 mins in presence of M1 antagonist VU0255035 by electrophysiology method
T3 sequence (P08482 whole entry): T2 sequence (P11229 whole entry) with A5V, T254S, P309S, R320K, A337G, I413V
Summary of the method: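 Hippocampal CA1 spike-rate assay in PAM mode (EC20 carbachol) with a reportedly M1-selective muscarinic antagonist added to the slices.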

[6] = biological target: T2, Muscarinic acetylcholine receptor M1; assay: Activity at human muscarinic acetylcholine receptor M1 expressed in CHO cells assessed as increase in calcium mobilization incubated for 10 mins by Fluo-8-AM dye based FLIPR assay; assay type: cell-based
[7] = biological target: T2, Muscarinic acetylcholine receptor M1; assay: Positive allosteric modulation of human muscarinic acetylcholine receptor M1 expressed in CHO cells assessed as increase in acetylcholine-induced beta-arrestin recruitment by measuring functional co-operativity with acetylcholine; assay type: ADME, cell-based
Plasma [8] = assay: Unbound plasma concentration in amphetamine-induced hyperlocomotion C57BL/6 mouse at 0.3 mg/kg, sc measured after 1 hr by LC-MS/MS analysis; assay type: ADME, organism-based; conditions: in vivo
Summary of the method: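 Satellite group of C57BL/6 mice from the amphetamine-stimulated locomotor study, N = 2/dose at 0.32, 1 and 3.2 mg/kg. Dosed sc as a solution in 10/90 Cremophor/water. Unbound plasma and brain concentrations measured at T = 1 h.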

Rattus norvegicus = assay: Reversal of scopolamine-induced memory impairment in Wistar rat assessed as […] in hidden platform during 5 days training period at 0.32 to 3.2 mg/kg, sc administered 15 mins prior to test for 5 consecutive days followed by scopolamine challenge 30 mins prior to test by Morris water maze test; assay type: functional, organism-based
Plasma [9] = assay: Unbound plasma concentration in scopolamine-induced memory impairment Wistar rat model at 0.32 mg/kg, sc measured after 1.25 hrs by LC-MS/MS analysis; assay type: ADME, organism-based; conditions: in vivo
Summary of the method: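 Rats from a satellite group of the scopolamine (0.32 mg/kg) Morris water maze study, N = 2/dose. Dosed sc as a solution in 20% hydroxypropyl β-cyclodextrin. Compound concentrations measured in plasma only at T = 1.25 h.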

Canis familiaris [10] = assay: Unbound Cmax in dog plasma at 5 mg/kg, po administered as single dose using spray dried dispersion formulation; assay type: ADME, organism-based, Canis lupus familiaris; conditions: in vivo
Canis familiaris [11] = assay: Unbound AUC (0 to 24 hrs) in dog plasma at 5 mg/kg, po administered as single dose using spray dried dispersion formulation; assay type: ADME, organism-based, Canis lupus familiaris; conditions: in vivo
Canis familiaris [12] = assay: Cholinergic toxicity in dog assessed as ataxia at 5 mg/kg, po administered as single dose using spray dried dispersion formulation after 2 hrs; assay type: organism-based, Canis lupus familiaris; conditions: in vivo
Summary of the method: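 Dog single oral dose escalation: 1/sex at 5 mg/kg for each formulation; 1 female at 15 mg/kg. Spray-dried dispersion: 23% drug loading with 0.5% methylcellulose and 100 mM citrate buffer. Clinical signs timed in approximate hours postdose; unbound plasma Cmax.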

Canis familiaris [13] = assay: Toxicity in dog assessed as unbound Cmax in plasma required to show convulsions at 15 mg/kg, po administered as single dose using spray dried dispersion formulation; assay type: organism-based, Canis lupus familiaris; conditions: in vivo
[14] = Ratio of unbound Cmax in rat brain assessed as convulsions at 45 mg/kg, po administered as single dose to unbound brain concentration for agonist activity at muscarinic acetylcholine receptor M1 in C57BL/6 mouse assessed as required to show 2 fold increase in IP1 accumulation in striatum at 1 to 10 mg/kg, sc; assay type: organism-based

In the case of `Cc1cc2c(cc1Cc1ccc(-c3cocn3)cc1)C(=O)N([C@H]1CCOC[C@@H]1O)C2`, the CLint scaled [1] is reported as less than 8 mL/min/kg, the Activity [2] is reported as “Not Active” and the EC50 [3] is reported as no less than 5 µM. For the same molecule, the “Ratio EC50” value [4] was greater than 200, the Activity [5] was “Not Active” and the Kb [6] was 3 µM. The “log(activity)” value [7] was 2.9, the “Cp(f)” value (Plasma [8]) was 7.3 nM and the Activity (Rattus norvegicus) was “Active”. For the same molecule, the “Cp(f)” value (Plasma [9]) was 17 nM, the fCmax (Canis familiaris [10]) was 446 nM and the fAUC (Canis familiaris [11]) was 3.85 µM·h. The Activity (Canis familiaris [12]) was “Toxic”, the fCmax (Canis familiaris [13]) was 1070 nM and the selectivity ratio [14] was 20.
